Assay [1] in a line: Reversal of multidrug resistance in human 2780AD cells assessed as increase in vincristine accumulation at 1 ug/ml relative to verapamil. In kind it is functional, A2780 ADR.
The test system of assay [2] is KB. Put plainly: Cytotoxicity against human KB cells. In kind it is functional, cell-based.
A short description of assay [3]: Reversal of multidrug resistance in human 2780AD cells assessed as increase in vincristine accumulation at 10 ug/ml relative to verapamil. It is filed as functional, A2780 ADR.
Assay [4] has as its system P388. Description: Antitumor activity against vincristine-resistant mouse P388 cells implanted in CDF1 mouse at 0.2 mg/kg assessed as median survival time relative to control. In kind it is functional. The essentials: (§1)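 CDF1 mice were implanted i.p. with P388/VCR (vincristine-resistant) leukemia cells on day 0. Vincristine was given i.p. daily for 5 days, alone or together with a taxoid at 200 mg/kg. There were 5 mice per group. T/C (%) is the median survival time of treated mice divided by that of untreated control mice.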

Assay [5] deals with P388. Put plainly: Antitumor activity against vincristine-resistant mouse P388 cells implanted in CDF1 mouse at 0.1 mg/kg assessed as median survival time relative to control. It is filed as functional. The essentials:
as §1

In brackets after ≈: the same amount, converted by molar mass.

What is called IC50 is the point on the concentration scale where inhibition reaches its midpoint. High values mean weaker potency in that assay, low ones greater potency in that assay. What is called T/C is the ratio of treated to control.

Turning to `C=C1[C@@H](OC(=O)/C=C/c2ccccc2)CC[C@@]2(C)[C@@H](OC(C)=O)[C@H](OC(C)=O)[C@@]34[C@H](C)C(=O)C[C@@](O)([C@@H](OC(C)=O)[C@@]132)C4(C)C`, the Activity in assay [1] is 204%.
In assay [2], `CCCCCC(=O)N[C@@H](c1ccccc1)[C@@H](O)C(=O)O[C@H]1C[C@@]2(O)[C@@H](OC(=O)c3ccccc3)[C@@H]3[C@]4(OC(C)=O)CO[C@@H]4C[C@H](O)[C@@]3(C)C(=O)[C@H](O)C(=C1C)C2(C)C` [10-DEACETYLTAXAYUNNANINE A] came in with a half-inhibitory concentration (IC50) of 1.5 ng/mL (≈ 1.86 nM).
Still for that read-out and setting: the same measure for `CC(=O)O[C@@]12CO[C@@H]1C[C@@H](O)[C@@]1(C)C(=O)[C@H](O)C3=C(C)[C@@H](OC(=O)[C@H](O)[C@@H](NC(=O)c4ccccc4)c4ccccc4)C[C@@](O)([C@@H](OC(=O)c4ccccc4)[C@H]21)C3(C)C`: 1.5 ng/mL (≈ 1.85 nM).
Regarding `C=C1[C@@H](OC(=O)/C=C/c2ccccc2)CC[C@@]2(C)[C@@H](OC(C)=O)[C@H](OC(C)=O)[C@@]34O[C@]3(C)C(=O)C[C@@H]([C@@H](OC(C)=O)[C@H]12)C4(C)C`, the Activity in assay [1] was 142%.
`CC(=O)O[C@H]1C(=O)[C@]2(C)[C@H](O)C[C@H]3OC[C@@]3(OC(C)=O)[C@H]2[C@H](OC(=O)c2ccccc2)[C@]2(O)C[C@H](OC(=O)[C@H](O)[C@@H](NC(=O)c3ccccc3)c3ccccc3)C(C)=C1C2(C)C`: the IC50 in assay [2] is 1.5 ng/mL (≈ 1.76 nM).
As to `C=C1[C@@H](OC(=O)/C=C/c2ccccc2)CC[C@@]2(C)[C@@H](O)[C@H](OC(C)=O)C3=C(C)C(=O)C[C@@H]([C@@H](OC(C)=O)[C@H]12)C3(C)C`, the Activity in assay [3] is listed as 185%. The midpoint of inhibition in assay [2], the IC50, lay at 80 ng/mL (≈ 142 nM).
Compound `C/C=C(\C)C(=O)O[C@@H]1C2=C(C)[C@@H](O)C[C@@](C(C)(C)O)([C@@H](OC(C)=O)[C@@H]3[C@]4(OC(C)=O)CO[C@@H]4C[C@H](OC(C)=O)[C@@]3(C)[C@H]1OC(C)=O)C2(C)C` [TAXUSPINE Q] gave an IC50 in assay [2] of 80 ng/mL (≈ 115 nM).
Still for that read-out and setting: the same measure for `CC(=O)O[C@H]1C(=O)[C@@]2(C)[C@H]([C@H](OC(=O)c3ccccc3)[C@]3(O)C[C@H](OC(=O)[C@H](O)[C@@H](NC(=O)c4ccccc4)c4ccccc4)C(C)=C1C3(C)C)[C@]1(OC(C)=O)CO[C@@H]1C[C@@H]2O` [PACLITAXEL]: 1.5 ng/mL (≈ 1.76 nM).
As to `C=C1[C@@H](OC(=O)/C=C/c2ccccc2)CC[C@@]2(C)[C@@H](OC(C)=O)[C@H](OC(C)=O)C3=C(C)C(=O)C[C@@H]([C@@H](O)[C@H]12)C3(C)C`, the Activity in assay [3] turned out to be 191%.
With `CC[C@]1(O)C[C@H]2CN(CCc3c([nH]c4ccccc34)[C@@](C(=O)OC)(c3cc4c(cc3OC)N(C=O)[C@H]3[C@@](O)(C(=O)OC)[C@H](OC(C)=O)[C@]5(CC)C=CCN6CC[C@]43[C@@H]65)C2)C1` [VINCRISTINE], the T/C in assay [4] was found to be 110%; in assay [5], 92%.
Compound `C=C1[C@H]2C[C@]3(C(C)(C)O)C[C@H](O)C(C)=C3[C@@H](OC(=O)c3ccccc3)[C@H](OC(C)=O)[C@]2(C)[C@@H](OC(C)=O)C[C@@H]1O` [BREVIFOLIOL] came in with an IC50 in assay [2] of 80 ng/mL (≈ 144 nM).
Same read-out and setting: as for `CCCC(=O)N[C@@H](c1ccccc1)[C@@H](O)C(=O)O[C@H]1C[C@@]2(O)[C@@H](OC(=O)c3ccccc3)[C@@H]3[C@]4(OC(C)=O)CO[C@@H]4C[C@H](O)[C@@]3(C)C(=O)[C@H](OC(C)=O)C(=C1C)C2(C)C` [TAXCULTIN], the figure is 1.5 ng/mL (≈ 1.83 nM).
In assay [2], `C=C1[C@@H](O)CC[C@@]2(C)[C@@H](OC(C)=O)[C@H](OC(C)=O)C3=C(C)C(=O)C[C@@](O)([C@@H](OC(C)=O)[C@H]12)C3(C)C` registered an IC50 of 80 ng/mL (≈ 162 nM). Compared with the last compound, the IC50 is about 53-fold higher.

The values are drawn from ChEMBL document CHEMBL1138436, “Biological activity and chemistry of taxoids from the Japanese yew, Taxus cuspidata” (J Nat Prod, 2004).
